PLC-gamma1 inh: PLC-gamma1 (human) inhibition, primary screen. AID 720700. P19174. 0.84% of 370,000 active. inhibition, % at 12.2 µM. purified PLC-gamma1, fluorogenic substrate, fluorescence; in the data active = inhibition above about 9.5%
TbMetRS inhib: Trypanosoma brucei MetRS inhibition. purified T. brucei MetRS, ATP depletion, Kinase-Glo luminescence. inhibition, % at 11.9 µM. 0.4% of 360,000 active. AID 624268;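 active = inhibition above a per-plate cutoff of the control wells' mean inhibition plus 3 SD, cut at about 5.5% in these data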
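assay system = parasite MetRS enzyme | timing = 15 min preincubation, 2 h reaction, all 25 °C | evaluation = percent inhibition relative to median high and low control wells | medium = HEPES buffer containing pyrophosphatase, BSA, spermine, DTT | compound = single dose, 11.9 µM final nominal, 0.9% final DMSO | detection = Kinase-Glo luminescence, ATP depletion format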
HGIII-sPLA2 inh: Inhibits HGIII-sPLA2 liposome hydrolysis, primary screen; QFRET BODIPY PC-A2 liposome hydrolysis, fluorescence; inhibition, % at 12.2 µM; 0.56% of 370,000 active; Q9NZ20;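 active = inhibition above mean plus 3 SD of compounds lying within the high and low control bounds, cut at about 19% in these data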
PLCb3 inh: PLC-beta3 (human) inhibition, primary screen; Q01970; Purified PLC-beta3, fluorogenic substrate, fluorescence; inhibition, % at 12.2 µM; 0.18% of 370,000 active; AID 720704; in the data active = inhibition above about 11%
Target sequence (Q01970 whole entry, looked up): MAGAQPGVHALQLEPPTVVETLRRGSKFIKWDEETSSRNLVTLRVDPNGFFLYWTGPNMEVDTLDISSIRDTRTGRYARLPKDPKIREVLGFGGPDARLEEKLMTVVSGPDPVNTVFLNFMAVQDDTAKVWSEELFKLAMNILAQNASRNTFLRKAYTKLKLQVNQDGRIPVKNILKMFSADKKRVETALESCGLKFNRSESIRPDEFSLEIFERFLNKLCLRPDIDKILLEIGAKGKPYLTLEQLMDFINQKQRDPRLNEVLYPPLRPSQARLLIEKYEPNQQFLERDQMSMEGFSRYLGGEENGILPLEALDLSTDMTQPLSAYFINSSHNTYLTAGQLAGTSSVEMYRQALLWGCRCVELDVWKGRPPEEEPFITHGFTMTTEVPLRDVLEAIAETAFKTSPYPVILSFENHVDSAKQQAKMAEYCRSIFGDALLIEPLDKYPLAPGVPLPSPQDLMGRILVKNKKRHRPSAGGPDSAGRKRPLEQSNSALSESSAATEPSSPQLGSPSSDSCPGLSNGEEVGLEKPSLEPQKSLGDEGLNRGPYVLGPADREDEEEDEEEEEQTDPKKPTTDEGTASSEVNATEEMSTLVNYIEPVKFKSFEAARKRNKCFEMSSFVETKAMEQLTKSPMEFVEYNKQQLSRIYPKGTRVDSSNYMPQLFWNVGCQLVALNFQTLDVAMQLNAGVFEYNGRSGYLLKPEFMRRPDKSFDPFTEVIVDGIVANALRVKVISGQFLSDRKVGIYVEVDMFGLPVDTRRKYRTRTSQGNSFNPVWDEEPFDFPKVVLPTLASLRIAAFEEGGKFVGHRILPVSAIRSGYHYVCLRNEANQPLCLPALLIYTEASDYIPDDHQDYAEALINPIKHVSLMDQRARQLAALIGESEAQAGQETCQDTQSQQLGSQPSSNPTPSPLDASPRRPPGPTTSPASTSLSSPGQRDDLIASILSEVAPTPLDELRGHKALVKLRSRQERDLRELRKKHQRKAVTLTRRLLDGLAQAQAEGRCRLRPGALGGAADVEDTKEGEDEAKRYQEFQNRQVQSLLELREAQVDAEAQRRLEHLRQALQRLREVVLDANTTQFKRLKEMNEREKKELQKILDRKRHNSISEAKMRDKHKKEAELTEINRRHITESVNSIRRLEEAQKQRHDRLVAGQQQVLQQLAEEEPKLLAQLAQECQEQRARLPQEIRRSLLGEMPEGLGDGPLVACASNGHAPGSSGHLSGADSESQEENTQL
Tb MetRS conf: confirmation of Trypanosoma brucei MetRS inhibitors | shares compounds with TbMetRS inhib | T. brucei MetRS enzyme, luminescence (ATP depletion) | inhibition, % at 11.9 µM | 93% of 1,400 active | AID 624412; in the data active = inhibition above about 7%
Jurkat cytotox: kills Jurkat cells in T. brucei MetRS counterscreen | inhibition, % at 8.3 µM | 12% of 1,400 active | shares compounds with TbMetRS inhib | Jurkat cells viability, ATP luminescence; in the data active = inhibition above about 15%
TbMetRS FP orth: T. brucei MetRS inhibition, orthogonal assay; inhibition, % at 11.9 µM; purified T. brucei MetRS, fluorescence polarization; shares compounds with TbMetRS inhib; 44% of 1,400 active; AID 651607; in the data active = inhibition above about 17%
Each line names hits and unclear results; the compound was inactive in the other large screens (follow-up assays come after a bar, where shown). Shown are actives, neighbours in structure and some others; about 1.9% of the full set was active somewhere.

COC(=O)c1cc2c(c3c4cc(F)ccc4n(S(=O)(=O)c4ccc(C)cc4)c13)C(=O)N(Cc1ccccc1OC)C2	none (no result: TbMetRS inhib)
O=C(CCCSc1nc2ccccc2[nH]1)NCc1ccccc1Cl	TbMetRS inhib 10 | Tb MetRS conf 17 | Jurkat cytotox inactive | TbMetRS FP orth inactive
O=C(Cc1ccccc1F)Nc1nc(-c2ccc(F)c(F)c2)cs1	none
O=C(CN1CCc2onc(-c3ccc(-n4cc(C5=CCCCC5)nn4)cc3)c2C1=O)N1CCOCC1	none (no result: TbMetRS inhib)
COc1ccc(CN(C(=O)c2ccc(-c3ccccc3)[nH]2)C(C(=O)NC(C)(C)C)c2ccncc2)cc1 (stereo not given)	TbMetRS inhib 76 | Tb MetRS conf 33 | Jurkat cytotox inactive | TbMetRS FP orth inactive
O=C(NCc1ccco1)c1cccc(Nc2nc3ccc(Br)cc3[nH]2)c1	TbMetRS inhib 10 | Tb MetRS conf 40 | Jurkat cytotox inactive | TbMetRS FP orth 32
CCNc1nc(NC(C)C)nc(OCCOC(=O)Nc2ccccc2)n1	none
Nc1c(NC(=O)CC[n+]2ccccc2)cccc1[N+](=O)[O-]	TbMetRS inhib 11 | Tb MetRS conf 18 | Jurkat cytotox inactive | TbMetRS FP orth inactive
COCCN=C1Sc2ccccc2[C@@H]2C[C@H]3[C@H](CON3C)CN12	none (no result: TbMetRS inhib)
COc1ccc(CCNC(=O)C/C(C)=N/NC(=O)C2CCCCC2)cc1OC	none
O=C(CSc1nc2cc3ccccc3cc2[nH]1)Nc1ccc(F)cc1	TbMetRS inhib 22 | Tb MetRS conf 28 | Jurkat cytotox inactive | TbMetRS FP orth 23
Fc1ccc2[nH]c3c(N4CCc5ccccc5C4)ncnc3c2c1	TbMetRS inhib 58 | Tb MetRS conf 14 | Jurkat cytotox 50 | TbMetRS FP orth inactive
O=C(Nc1cccc(S(=O)(=O)N2CCOCC2)c1)c1ccc(Cl)c([N+](=O)[O-])c1	TbMetRS inhib 7.7 | Tb MetRS conf 19 | Jurkat cytotox 21 | TbMetRS FP orth inactive
CC(=O)NC(=S)NNC(=O)COc1ccc(Br)cc1	none
Cc1cccc(Cn2cc(COC(=O)N3CCCC3)nn2)c1	none (no result: TbMetRS inhib)
O=C(NN=C1CCCCCC1)c1cccnc1	none
Cc1ccc2[nH]c3c(N4CCc5ccccc5C4)ncnc3c2c1	TbMetRS inhib 12 | Tb MetRS conf inactive | Jurkat cytotox 47 | TbMetRS FP orth inactive
O=C(NCCc1ccccc1)C1CCCN1S(=O)(=O)c1ccccc1 (stereo not given)	none
O=C(CSc1nnc(Nc2ccccc2)s1)NC1CCS(=O)(=O)C1 (stereo not given)	TbMetRS inhib 9.4 | Tb MetRS conf 27 | Jurkat cytotox inactive | TbMetRS FP orth inactive
CCOC(=O)[C@]12CCCC3=C1N(CCC3)C(=O)[C@@H](CC(=O)NCCCOC)C2	none (no result: TbMetRS inhib)
COc1ccc(S[C@]2(C(=O)NCc3ccccc3)CC(=O)N[C@@H]2c2ccc(OC)cc2)cc1	none (no result: TbMetRS inhib)
CC(NC(=O)c1ccccc1Cl)C1CC2CCC1C2 (stereo not given)	none
O=C(OCC(=O)c1c[nH]c2ccccc12)c1ccc([N+](=O)[O-])s1	TbMetRS inhib 10 | Tb MetRS conf 23 | Jurkat cytotox inactive | TbMetRS FP orth inactive
CC(C(=O)Nc1cccc([N+](=O)[O-])c1)n1nnc2ccccc21 (stereo not given)	TbMetRS inhib 20 | Tb MetRS conf 31 | Jurkat cytotox inactive | TbMetRS FP orth inactive
COC(=O)C1=C(C)N(Cc2ccc(Br)cc2)C(=S)NC1c1ccc(OC)cc1 (stereo not given)	none (no result: TbMetRS inhib)
CC(C)(C)OC(=O)N1CCC(c2ccc[nH]2)(c2c[nH]c3ccccc23)CC1	none (no result: TbMetRS inhib)
Nc1ccn([C@@H]2O[C@H](C(=O)N[C@H](Cc3ccccc3)C(=O)Nc3ccc4scnc4c3)[C@@H](O)[C@H]2O)c(=O)n1	none (no result: TbMetRS inhib)
c1ccc(Cn2ccc3ccc(-c4ccc5ccn(Cc6cccc(Oc7ccccc7)c6)c5c4)cc32)cc1	none (no result: TbMetRS inhib)
Cn1c(CCCOc2ccc(Cl)cc2Cl)nnc1SCC(=O)Nc1cccc(F)c1	TbMetRS inhib 6.8 | Tb MetRS conf 34 | Jurkat cytotox inactive | TbMetRS FP orth 41
Cc1nonc1NC(=O)CSc1nc2ccc(Cl)cc2[nH]1	TbMetRS inhib 19 | Tb MetRS conf 33 | Jurkat cytotox inactive | TbMetRS FP orth 18
COc1cccc(Nc2nc3ccccc3c(=O)[nH]2)c1	TbMetRS inhib 8.6 | Tb MetRS conf 18 | Jurkat cytotox inactive | TbMetRS FP orth inactive
O=c1c2c3c(sc2n(CCN2CCOCC2)c(=O)n1C1CCCCC1)CCCCC3	none (no result: TbMetRS inhib)
O=C(CN1CCCc2ccccc21)Nc1cccc(S(=O)(=O)N2CCOCC2)c1	TbMetRS inhib 6.7 | Tb MetRS conf 12 | Jurkat cytotox inactive | TbMetRS FP orth inactive
Cc1ccc2cc(CCNC(=O)C(=O)c3c(C)[nH]c4ccccc34)c(=O)[nH]c2c1	TbMetRS inhib 13 | Tb MetRS conf 31 | Jurkat cytotox inactive | TbMetRS FP orth inactive
Cc1cccc(NC(=O)NNC(=O)c2ccc3ccccc3c2)c1	none
O=C(CN1C(=O)c2ccccc2S1(=O)=O)NC1CC2CCC1C2 (stereo not given)	none
CCc1ccc(OC)c(S(=O)(=O)Nc2ccccc2C)c1	none
CCOc1cc(/C=C2\SC(=S)N(NS(=O)(=O)c3ccccc3)C2=O)ccc1O	TbMetRS inhib 9.0 | Tb MetRS conf 19 | Jurkat cytotox inactive | TbMetRS FP orth 24
COC(=O)c1ccc2c(=O)n(Cc3ccc(C(=O)NC(C)C)cc3)c(=S)[nH]c2c1	none
Cn1nc(C(F)(F)F)c(-c2ccc(F)cc2)c1NC(=O)Nc1ccc(F)cc1	TbMetRS inhib 9.4 | Tb MetRS conf 21 | Jurkat cytotox inactive | TbMetRS FP orth inactive
O=C(CN1CCN(c2ccccc2)CC1)Nc1ccccc1C(F)(F)F	none
O=C(CCCSc1nc2ccccc2[nH]1)NC(c1ccccc1)c1ccccc1	none
Nc1ccc2nc(CCCCc3nc4ccccc4[nH]3)[nH]c2c1	TbMetRS inhib 9.3 | Tb MetRS conf 14 | Jurkat cytotox inactive | TbMetRS FP orth inactive
COc1cccc(/C(O)=C/c2nc3ccc(C(=O)NCCc4cccc(C)c4)cc3[nH]c2=O)c1	TbMetRS inhib 7.4 | Tb MetRS conf 6.6 | Jurkat cytotox 15 | TbMetRS FP orth inactive
Cc1cccc(NS(=O)(=O)c2ccc3nc(-c4ccccc4)[nH]c3c2)c1C	TbMetRS inhib 27 | Tb MetRS conf 40 | Jurkat cytotox inactive | TbMetRS FP orth 30
O=C(CN1CCOCC1)Nc1nc(-c2ccccc2)cs1	TbMetRS inhib 6.7 | Tb MetRS conf inactive | Jurkat cytotox inactive | TbMetRS FP orth inactive
CCN(C(=O)CSc1nnc(Nc2ccccc2)s1)C1CCS(=O)(=O)C1 (stereo not given)	TbMetRS inhib 7.4 | Tb MetRS conf 16 | Jurkat cytotox inactive | TbMetRS FP orth inactive

Screens as filed in PubChem.
